# Columns and labels:
# Format in all cases: functional
# OVCAR-8 = assay: Cytotoxicity against human OVCAR8 cells assessed as cell growth at 10^-7 M after 48 hrs by SRB assay; details: OVCAR-8, 48 h, read-out: Activity
# [1] = Growth inhibition of human NCI-ADR-RES cells after 48 hrs by SRB assay
# Procedure, shortened: (§1)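 Adherent NCI-60 lines grown in RPMI 1640 with 5% FBS, seeded at 5000–40,000 cells/well, and preincubated 24 h at 37 °C, 5% CO2. Compound, stocked in DMSO, given either once at 10^-5 M or at five 10-fold dilutions for 48 h. Cells fixed with cold TCA (final 10%), stained with 0.4% SRB, and read at 515 nm. GI50 taken as 50% reduction in net protein increase versus time-zero and control plates.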
# IGROV-1 = assay: Cytotoxicity against human IGROV1 cells assessed as cell growth at 10^-6 M after 48 hrs by SRB assay; details: IGROV-1, 48 h, read-out: Activity
# Procedure, shortened: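 NCI-60 five-dose screen. Cells were grown in RPMI 1640 with 5% FBS and seeded at 5000–40,000 cells/well according to doubling time. They were pre-incubated 24 h at 37 °C in 5% CO₂, and time-zero (Tz) plates were TCA-fixed at drug addition. Five 10-fold dilutions of DMSO stock were applied for 48 h. Read-out was SRB staining, 515 nm absorbance, with percent growth calculated versus Tz and untreated control.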
# MOLT-4 = assay: Cytotoxicity against human MOLT4 cells assessed as cell growth at 10^-6 M after 48 hrs by SRB assay; details: MOLT-4, 48 h, read-out: Activity
# COLO [2] = assay: Cytotoxicity against human COLO […] cells assessed as cell growth at 10^-4 M after 48 hrs by SRB assay; details: read-out: Activity
# Procedure, shortened: (§2)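 NCI-60 screen: lines kept in RPMI 1640 with 5% FBS, seeded at 5000–40,000 cells/well by doubling time, preincubated 24 h at 37 °C in 5% CO2. Time-zero plates TCA-fixed at drug addition. DMSO stocks diluted in medium, 48 h exposure. Fixation in cold TCA (final 10% adherent, 16% suspension), 0.4% SRB stain, solubilised in 10 mM Tris base, A515. Percent growth computed against control and time-zero.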
# DU-145 = assay: Cytotoxicity against human DU145 cells assessed as cell growth at 10^-7 M after 48 hrs by SRB assay; details: DU-145, 48 h, read-out: Activity; procedure, shortened: as §2
# NCI-H322M = assay: Cytotoxicity against human NCI-H322M cells assessed as cell growth at 10^-4 M after 48 hrs by SRB assay; details: read-out: Activity
# NCI-H460 = assay: Growth inhibition of human NCI-H460 cells after 48 hrs by SRB assay; details: NCI-H460, 48 h; for CC50: read-out: LC50 (the source's name); procedure, shortened: as §1
# 786-0 = assay: Cytotoxicity against human 786-0 cells assessed as cell growth at 10^-4 M after 48 hrs by SRB assay; details: 786-0, 48 h, read-out: Activity; procedure, shortened: as §2
# BT-549 [3] = assay: Cytotoxicity against human BT549 cells assessed as cell growth at 10^-8 M after 48 hrs by SRB assay; details: BT-549, 48 h, read-out: Activity; procedure, shortened: as §2
# CAKI-1 = assay: Cytotoxicity against human Caki1 cells assessed as cell growth at 10^-8 M after 48 hrs by SRB assay; details: CAKI-1, 48 h, read-out: Activity; procedure, shortened: as §2
# MCF7 = assay: Cytotoxicity against human MCF7 cells assessed as cell growth at 10^-4 M after 48 hrs by SRB assay; details: MCF7, 48 h, read-out: Activity
# [4] = Growth inhibition of human MDA-MB-81 cells after 48 hrs by SRB assay
# CCRF-CEM = assay: Cytotoxicity against human CCRF-CEM cells assessed as cell growth at 10^-5 M after 48 hrs by SRB assay; details: read-out: Activity; procedure, shortened: as §2
# NCI-H522 [5] = assay: Cytotoxicity against human NCI-H522 cells assessed as cell growth at 10^-4 M after 48 hrs by SRB assay; details: NCI-H522, 48 h, read-out: Activity
# A498 = assay: Cytotoxicity against human A498 cells assessed as cell growth at 10^-6 M after 48 hrs by SRB assay; details: A498, 48 h, read-out: Activity; procedure, shortened: as §2
# [6] = Growth inhibition of human […] cells after 48 hrs by SRB assay
# A549 = assay: Cytotoxicity against human A549 cells assessed as cell growth at 10^-7 M after 48 hrs by SRB assay; details: A549, 48 h, read-out: Activity; procedure, shortened: as §2
# LOX IMVI = assay: Cytotoxicity against human LOXIMVI cells assessed as cell growth at 10^-8 M after 48 hrs by SRB assay; details: read-out: Activity
# SF-295 = assay: Cytotoxicity against human SF295 cells assessed as cell growth at 10^-7 M after 48 hrs by SRB assay; details: SF-295, 48 h, read-out: Activity
# SK-OV-3 = assay: Cytotoxicity against human SKOV3 cells assessed as cell growth at 10^-8 M after 48 hrs by SRB assay; details: SK-OV-3, 48 h, read-out: Activity
# MDA-MB-435 = assay: Cytotoxicity against human MDA-MB-435 cells assessed as cell growth at 10^-6 M after 48 hrs by SRB assay; details: MDA-MB-435, 48 h, read-out: Activity
# BT-549 [7] = assay: Cytotoxicity against human BT549 cells assessed as cell growth at 10^-6 M after 48 hrs by SRB assay; details: BT-549, 48 h, read-out: Activity; procedure, shortened: as §2
# NCI-H226 = assay: Cytotoxicity against human NCI-H226 cells assessed as cell growth at 10^-8 M after 48 hrs by SRB assay; details: NCI-H226, 48 h, read-out: Activity
# M14 = assay: Growth inhibition of human M14 cells after 48 hrs by SRB assay; details: M14, 48 h; procedure, shortened: as §1
# TK-10 = assay: Cytotoxicity against human TK10 cells assessed as cell growth at 10^-8 M after 48 hrs by SRB assay; details: TK-10, 48 h, read-out: Activity
# RXF 393 = assay: Growth inhibition of human RXF393 cells after 48 hrs by SRB assay; details: RXF 393, 48 h; procedure, shortened: as §1
# SF-268 = assay: Cytotoxicity against human SF268 cells assessed as cell growth at 10^-6 M after 48 hrs by SRB assay; details: SF-268, 48 h, read-out: Activity
# COLO [8] = assay: Cytotoxicity against human COLO […] cells assessed as cell growth at 10^-6 M after 48 hrs by SRB assay; details: read-out: Activity; procedure, shortened: as §2
# MDA-MB-231 [9] = assay: Cytotoxicity against human MDA-MB-231 cells assessed as cell growth at 10^-7 M after 48 hrs by SRB assay; details: MDA-MB-231, 48 h, read-out: Activity
# MDA-MB-231 [10] = assay: Cytotoxicity against human MDA-MB-231 cells assessed as cell growth at 10^-5 M after 48 hrs by SRB assay; details: MDA-MB-231, 48 h, read-out: Activity
# NCI-H522 [11] = assay: Cytotoxicity against human NCI-H522 cells assessed as cell growth at 10^-8 M after 48 hrs by SRB assay; details: NCI-H522, 48 h, read-out: Activity
smiles,measurement,setting,value
COc1ccc(-c2nn3cc(-c4ccc(O)cc4O)nc3s2)cc1,growth at 0.1 µM,OVCAR-8,98%
same,GI50,[1],2.94 µM
same,LC50,[1],> 100 µM
same,TGI,[1],44.9 µM
same,growth at 1 µM,IGROV-1,72%
same,growth at 1 µM,MOLT-4,78%
same,growth at 100 µM,COLO [2],-27%
same,growth at 0.1 µM,DU-145,96%
same,growth at 100 µM,NCI-H322M,11%
same,GI50,NCI-H460,2020 nM
same,CC50,NCI-H460,> 100 µM
same,growth at 100 µM,786-0,-33%
same,growth at 0.01 µM,BT-549 [3],94%
same,growth at 0.01 µM,CAKI-1,95%
same,growth at 100 µM,MCF7,-7%
same,GI50,[4],1370 nM
same,growth at 10 µM,CCRF-CEM,40%
same,growth at 100 µM,NCI-H522 [5],-23%
same,growth at 1 µM,A498,34%
same,GI50,[6],1920 nM
same,growth at 0.1 µM,A549,99%
same,growth at 0.01 µM,LOX IMVI,101%
same,growth at 0.1 µM,SF-295,90%
same,growth at 0.01 µM,SK-OV-3,102%
same,growth at 1 µM,MDA-MB-435,76%
same,growth at 1 µM,BT-549 [7],73%
same,growth at 0.01 µM,NCI-H226,94%
same,GI50,M14,3.68 µM
same,LC50 (concentration killing 50% of cells),M14,> 100 µM
same,TGI,M14,18.1 µM
same,growth at 0.01 µM,TK-10,92%
same,GI50,RXF 393,1090 nM
same,LC50,RXF 393,5.74 µM
same,TGI,RXF 393,2.5 µM
same,growth at 1 µM,SF-268,73%
same,growth at 1 µM,COLO [8],100%
same,growth at 0.1 µM,MDA-MB-231 [9],99%
same,growth at 10 µM,MDA-MB-231 [10],-54%
same,growth at 0.01 µM,NCI-H522 [11],89%
COc1ccc(-c2nn3cc(-c4cccc(N)c4)nc3s2)cc1,growth at 0.1 µM,OVCAR-8,107%
same,GI50,[1],4.46 µM
same,LC50,[1],> 100 µM
same,TGI,[1],55.1 µM
same,growth at 1 µM,IGROV-1,72%
same,growth at 1 µM,MOLT-4,76%
same,growth at 100 µM,COLO [2],-56%
same,growth at 0.1 µM,DU-145,103%
same,growth at 100 µM,NCI-H322M,-3%
same,GI50,NCI-H460,3360 nM
same,TGI,NCI-H460,28.9 µM
same,CC50,NCI-H460,> 100 µM
same,growth at 100 µM,786-0,-93%
same,growth at 0.01 µM,BT-549 [3],102%
same,growth at 0.01 µM,CAKI-1,86%
same,growth at 100 µM,MCF7,-47%
same,GI50,[4],1580 nM
same,growth at 10 µM,CCRF-CEM,10%
same,growth at 100 µM,NCI-H522 [5],-76%
same,growth at 1 µM,A498,53%
same,GI50,[6],2330 nM
same,growth at 0.1 µM,A549,106%
same,growth at 0.01 µM,LOX IMVI,94%
same,growth at 0.1 µM,SF-295,87%
same,growth at 0.01 µM,SK-OV-3,97%
same,growth at 1 µM,MDA-MB-435,77%
same,growth at 1 µM,BT-549 [7],87%
same,growth at 0.01 µM,NCI-H226,92%
same,GI50,M14,5.48 µM
same,LC50 (concentration killing 50% of cells),M14,90.1 µM
same,TGI,M14,24.5 µM
same,growth at 0.01 µM,TK-10,125%
same,GI50,RXF 393,1380 nM
same,LC50,RXF 393,20.9 µM
same,TGI,RXF 393,4.66 µM
same,growth at 1 µM,SF-268,88%
same,growth at 1 µM,COLO [8],94%
same,growth at 0.1 µM,MDA-MB-231 [9],81%
same,growth at 10 µM,MDA-MB-231 [10],5%
same,growth at 0.01 µM,NCI-H522 [11],82%
